Test results: ChEMBL document CHEMBL1146873, “3-demethoxy-3-glycosylaminothiocolchicines: Synthesis of a new class of putative muscle relaxant compounds” (J Med Chem, 2006)

Assays:
[1] = biological target: GABA-A receptor; anion channel; assay: Displacement of [3H]muscimol from GABA-A receptor in Sprague-Dawley rat spinal cord; format: protein-complex assay
Summary of the method: (§1)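 Synaptic membranes from adult rat tissue (cerebral cortex or spinal cord–brainstem) incubated with 5 nM [3H]muscimol plus increasing competitor concentrations in 50 mM Tris-citrate, pH 7.1, 30 min at 4 °C. Bound ligand separated by rapid filtration through glass fiber filters, three washes with ice-cold buffer, scintillation counting. Nonspecific binding defined with 200 µM unlabeled GABA. Mean of three experiments in triplicate.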

[2] = Displacement of [3H]strychnine from strychnine-sensitive glycine receptor in rat spinal cord
[3] = biological target: GABA-A receptor; anion channel; assay: Displacement of [3H]muscimol from GABA-A receptor in Sprague-Dawley rat cerebral cortex; format: tissue-based; summary of the method: as §1

SMILES	IC50 [1]	IC50 [2]	IC50 [3]
COc1c(N[C@H]2O[C@@H](C)[C@H](O)[C@@H](O)[C@H]2O)cc2c(c1OC)-c1ccc(SC)c(=O)cc1[C@@H](NC(C)=O)CC2	3.8 µM	4.6 µM	> 100 µM
COc1c(N[C@@H]2O[C@@H](C)[C@@H](O)[C@@H](O)[C@@H]2O)cc2c(c1OC)-c1ccc(SC)c(=O)cc1[C@@H](NC(C)=O)CC2	5.9 µM	4.2 µM	10.5 µM
COc1c(N[C@@H]2O[C@H](CO)[C@@H](O)[C@H](O)[C@@H]2O)cc2c(c1OC)-c1ccc(SC)c(=O)cc1[C@@H](NC(C)=O)CC2	11.3 µM	13.1 µM	> 100 µM
COc1c(NC2O[C@H](CO)[C@@H](O)[C@H](O)[C@H]2O)cc2c(c1OC)-c1ccc(SC)c(=O)cc1[C@@H](NC(C)=O)CC2 (some centres undefined)	11.3 µM	10.6 µM	18 µM
NCC(=O)O [GLYCINE]	–	15.8 µM	–
O=C1C[C@@H]2OCC=C3CN4CC[C@]56c7ccccc7N1[C@H]5[C@H]2[C@H]3C[C@H]46 [STRYCHNINE]	–	0.014 µM	–
COc1c(O[C@@H]2O[C@H](CO)[C@@H](O)[C@H](O)[C@H]2O)cc2c(c1OC)-c1ccc(SC)c(=O)cc1[C@@H](NC(C)=O)CC2 [THIOCOLCHICOSIDE]	1.9 µM	1.5 µM	3.4 µM

Further lines, results first:

IC50 [1]	IC50 [2]	IC50 [3]	SMILES
1.9 µM	39.9 µM	5.4 µM	COc1c(N)cc2c(c1OC)-c1ccc(SC)c(=O)cc1[C@@H](NC(C)=O)CC2
3.3 µM	3.3 µM	7 µM	COc1c(NC2OC[C@@H](O)[C@H](O)[C@H]2O)cc2c(c1OC)-c1ccc(SC)c(=O)cc1[C@@H](NC(C)=O)CC2 (some centres undefined)
4 µM	4.1 µM	9.7 µM	COc1c(NC2OC[C@@H](O)[C@H](O)[C@@H]2O)cc2c(c1OC)-c1ccc(SC)c(=O)cc1[C@@H](NC(C)=O)CC2 (some centres undefined)
10.5 µM	8.6 µM	17.7 µM	COc1c(NC2OC[C@@H](O)[C@@H](O)[C@@H]2O)cc2c(c1OC)-c1ccc(SC)c(=O)cc1[C@@H](NC(C)=O)CC2 (some centres undefined)
